The subject of one test is K562. As to the kind of experiment: Cytotoxicity against human K562 cells after 72 hrs by MTT assay. Type of test: functional, cell-based. Particulars: K562, 72 h. In short, it runs like this: (§1)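 MTT assay. Log-phase cells were seeded at 5×10^4 cells/ml and treated in four replicates at 0.39–100 μg/ml, 37 °C, 5% CO2. At 72 h, MTT (5 mg/ml solution) was added for 4 h, then DMSO, and OD read at 490 nm. Negative reference was 0.1% DMSO; Taxol at 10 μg/ml served as positive reference. IC50 in μM, mean of three experiments.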

Test [1] can be described thus: Cytotoxicity against human CaEs17 cells after 72 hrs by MTT assay. Particulars: CaEs17, 72 h. Type of test: functional, cell-based. In short, it runs like this:
as §1
Background: Tetrazolium dyes change colour on reduction, which living cells bring about.

In a further test the test system is Bel-7402. Nature of the test: Cytotoxicity against human Bel7402 cells after 72 hrs by MTT assay. Type of test: functional, cell-based. Particulars: Bel-7402, 72 h. In short, it runs like this: as §1
The test system of test [2] is MGC-803. As to the kind of experiment: Cytotoxicity against human MGC803 cells after 72 hrs by MTT assay. Particulars: MGC-803, 72 h. Type of test: functional, cell-based. In short, it runs like this:
as §1

The test system of the next test is MCF7. Nature of the test: Cytotoxicity against human MCF7 cells after 72 hrs by MTT assay. Type of test: functional, cell-based. Particulars: MCF7, 72 h. In short, it runs like this: as §1
In a further test the test system is HeLa. Nature of the test: Cytotoxicity against human HeLa cells after 72 hrs by MTT assay. Type of test: functional, cell-based. The method in brief: as §1
Another test deals with A549. Nature of the test: Cytotoxicity against human A549 cells after 72 hrs by MTT assay. Type of test: functional, cell-based. Particulars: A549, 72 h. The method in brief: as §1
Test [3] concerns MGC-803. Nature of the test: Antitumor activity against human MGC803 cells xenografted in ICR mouse assessed as inhibition of tumor growth at 10 mg/kg, ip qd for 25 consecutive days dosed 7 days post tumor cells transplantation relative to untreated control. Type of test: functional. Particulars: MGC-803, ip, 168 h, read-out: INH, route intraperitoneal. In short, it runs like this: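 MGC-803 gastric cancer tumors in mice, 8 per group. Intraperitoneal dosing at 10 mg/kg in 1% DMSO/2% poloxamer/97% saline, started 7 d after tumor transplantation and given once daily for 25 consecutive days. The negative control received 0.9% saline ip. At the end, mice were killed and weighed and tumors excised and weighed. Inhibition (%) = (1 − mean treated tumor weight/mean control tumor weight) × 100.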
A general note: A xenograft is tissue or cells of one species grown in another, often human tumour cells in immunodeficient mice.

The next test has as its system HepG2. As to the kind of experiment: Cytotoxicity against human HepG2 cells. Type of test: functional, cell-based.
The subject of test [4] is MGC-803. Nature of the test: Antitumor activity against human MGC803 cells xenografted in ICR mouse assessed as inhibition of tumor growth at 10 mg/kg, iv qd for 25 consecutive days dosed 7 days post tumor cells transplantation relative to untreated control. Particulars: MGC-803, 168 h. Type of test: functional. In short, it runs like this:
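MGC-803 gastric cancer tumors in mice, 8 per group. Intravenous dosing at 10 mg/kg in 1% DMSO/2% poloxamer/97% saline, started 7 d after tumor transplantation and given once daily for 25 consecutive days. The control group received 0.9% saline ip. Tumors were excised and weighed at the end. Inhibition (%) = (1 − mean treated tumor weight/mean control tumor weight) × 100.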

Usually IC50 stands for the concentration needed to halve the response being measured. Low values mean greater potency, high ones weaker potency.

For `C=C1C(=O)[C@@]23C(=O)OC[C@]4(C(=O)CCC(C)(C)[C@H]4C=O)[C@@H]2CC[C@@H]1[C@H]3OC(=O)c1ccc(C(F)(F)F)cc1`, the IC50 with K562 stood at 2.82 µM; in [1], 8.96 µM; in the test on Bel-7402 it was 3.99 µM; in the test on MGC-803 [2], 4.93 µM.
For `C=C1C(=O)[C@@]23C(=O)OC[C@]4(C(=O)CCC(C)(C)[C@H]4C=O)[C@@H]2CC[C@@H]1[C@H]3OC(=O)c1ccc([N+](=O)[O-])cc1`, in that order: 1.33 µM, 2.68 µM, 3.3 µM and 3.33 µM.
`C=C1C(=O)[C@@]23C(=O)OC[C@]4(C(=O)CCC(C)(C)[C@H]4C=O)[C@@H]2CC[C@@H]1[C@H]3OC(=O)c1ccc(F)cc1`: the IC50 is 2.7 µM in the test on K562, 8.31 µM in [1], 3.75 µM with Bel-7402 and 3.96 µM with MGC-803 [2].
For `C=C1C(=O)[C@@]23C(=O)OC[C@]4(C(=O)CCC(C)(C)[C@H]4C=O)[C@@H]2CC[C@@H]1[C@H]3OC(=O)c1ccccc1F`, in that order: 2.86 µM, 8.55 µM, 3.95 µM and 3.94 µM.
Taken in the same sequence, the figures for `C=C1C(=O)[C@@]23C(=O)OC[C@]4(C(=O)CCC(C)(C)[C@H]4C=O)[C@@H]2CC[C@@H]1[C@H]3OC(=O)c1ccc(Cl)cc1` were 1.38 µM, 2.55 µM, 3.84 µM and 3.12 µM.
For `C=C1C(=O)[C@@]23C(=O)OC[C@]4(C(=O)CCC(C)(C)[C@H]4C=O)[C@@H]2CC[C@@H]1[C@H]3OC(=O)c1ccccc1Cl`, in that order: 1.22 µM, 2.01 µM, 2.89 µM and 2.66 µM.
Turning to `C=C1C(=O)[C@@]23C(=O)O[C@H]4CCC(C)(C)[C@H]5[C@H](O)OC[C@@]45[C@@H]2CC[C@@H]1[C@H]3O`, the IC50 in the test with K562 was found to be 8.11 µM; in the test on MCF7, 68.2 µM; in test [1], 30.8 µM; in the test on Bel-7402, 33 µM; in the test on HeLa, 60.7 µM; in the test on A549, 50.9 µM.
Take `C=C1C(=O)[C@@]23C(=O)O[C@H]4CCC(C)(C)[C@H]5C(=O)OC[C@@]45[C@@H]2CC[C@@H]1[C@H]3O`: the IC50 in the test with K562 was 2.64 µM; with MCF7, 20.3 µM; in [1], 23.7 µM; with Bel-7402, 16 µM; with HeLa, 39.7 µM; in the test with A549, 43.1 µM.
Regarding `C=C1C(=O)[C@@]23C(=O)OC[C@]4(C(=O)CCC(C)(C)[C@H]4C=O)[C@@H]2CC[C@@H]1[C@H]3O`, the IC50 was found to be 2.18 µM with K562; 24 µM with MCF7; 5.85 µM in test [1]; 5.03 µM with Bel-7402; 4.63 µM in the test with HeLa; 4.58 µM in the test with A549. The inhibition in vivo at 10 mg/kg in the test on MGC-803 [3] amounted to 31.4%.
Regarding `C=C1C(=O)[C@@]23C(=O)OC[C@]4([C@@H](OC(C)=O)CCC(C)(C)[C@H]4C=O)[C@@H]2CC[C@@H]1[C@H]3O`, the IC50 is 9.56 µM with K562; 76.7 µM with MCF7; 72.5 µM in [1]; 75.4 µM in the test on Bel-7402; 79.4 µM in the test with HeLa; 26 µM in the test with A549.
For `C=C1C(=O)[C@@]23C(=O)OC[C@]4(C(=O)CCC(C)(C)[C@H]4C=O)[C@@H]2CC[C@@H]1[C@H]3OC(C)=O`, the IC50 with K562 came out at 1.39 µM; in test [1], 1.35 µM; in the test with Bel-7402, 1.73 µM; in the test with MGC-803 [2], 1.66 µM.
As to `C=C1C(=O)[C@@]23C(=O)OC[C@]4(C(=O)CCC(C)(C)[C@H]4C=O)[C@@H]2CC[C@@H]1[C@H]3OC(=O)CC`, the IC50 is 1.31 µM in the test on K562, 1.4 µM in test [1], 1.65 µM with Bel-7402 and 1.78 µM in the test on MGC-803 [2].
Taken in the same sequence, the figures for `C=C1C(=O)[C@@]23C(=O)OC[C@]4(C(=O)CCC(C)(C)[C@H]4C=O)[C@@H]2CC[C@@H]1[C@H]3OC(=O)c1ccccc1` were 1.48 µM, 1.71 µM, 1.85 µM and 1.92 µM.
For `C=C1C(=O)[C@@]23C(=O)OC[C@]4(C(=O)CCC(C)(C)[C@H]4C=O)[C@@H]2CC[C@@H]1[C@H]3OC(=O)c1ccc(C)cc1`, in that order: 1.27 µM, 1.05 µM, 1.54 µM and 2.24 µM.
For `C=C1C(=O)[C@@]23C(=O)OC[C@]4(C(=O)CCC(C)(C)[C@H]4C=O)[C@@H]2CC[C@@H]1[C@H]3OC(=O)c1ccc(OC)cc1`, in that order: 1.65 µM, 2.98 µM, 2.8 µM and 1.87 µM.
Take `C=C1C(=O)[C@]23C[C@H]1C[C@H](O)[C@H]2[C@@]12CO[C@@H](O)[C@@H]1C(C)(C)CC[C@@H]2OC3=O` [EPINODOSIN]: the IC50 with HepG2 turned out to be 0.45 µM.
As for `C=C1C(=O)[C@]23[C@H](O)[C@H]1CC[C@H]2[C@@]12CO[C@]3(O)[C@@H](O)[C@@H]1C(C)(C)CC[C@@H]2O` [ORIDONIN], the IC50 with K562 stood at 4.76 µM; in the test with MCF7 it was 14.6 µM; in [1], 11 µM; in the test on Bel-7402, 7.48 µM; in the test on HeLa, 32.7 µM; in the test with A549 it was 26.2 µM. The IC50 in the test on MGC-803 [2] was determined as 5.69 µM. Also, the inhibition in vivo at 10 mg/kg in the test with MGC-803 [3] came out at 26.3%.
With `CC(=O)O[C@H]1C(=O)[C@@]2(C)[C@H]([C@H](OC(=O)c3ccccc3)[C@]3(O)C[C@H](OC(=O)[C@H](O)[C@@H](NC(=O)c4ccccc4)c4ccccc4)C(C)=C1C3(C)C)[C@]1(OC(C)=O)CO[C@@H]1C[C@@H]2O` [PACLITAXEL], the IC50 with K562 is 0.41 µM; in test [1], 0.43 µM; in the test with Bel-7402 it was 1.89 µM; in the test with MGC-803 [2], 0.85 µM. The inhibition in vivo at 10 mg/kg in the test with MGC-803 [4] stood at 66.6%.
In the case of `C=C1C(=O)[C@]23C[C@H]1CC[C@H]2[C@@]1(CCCC(C)(C)[C@H]1CO)COC3=O` [SCULPONEATIN N], the IC50 in the test on K562 was found to be 0.21 µM. That is a sub-micromolar value.

The record behind these values is ChEMBL document CHEMBL2021807, “The conversion of oridonin to spirolactone-type or enmein-type diterpenoid: synthesis and biological evaluation of ent-6,7-seco-oridonin derivatives as novel potential anticancer agents” (Eur J Med Chem, 2012).
